Series [1] has as its target T1, Cannabinoid receptor 2 (Homo sapiens, UniProt P34972). Briefly: Binding affinity to human CB2 receptor expressed in CHO cells. In kind it is cell-based.
Series [2] has as its target T1, Cannabinoid receptor 2. Briefly: Agonist activity at human CB2 receptor expressed in CHO CRE-luc cells. It counts as functional, cell-based.
Series [3] is described as follows: Cmax in brain of CD-1 mouse at 3 mg/kg, iv after 5 mins. It counts as ADME, organism-based. On the set-up: dose 3 mg/kg, route intravenous. An outline of the steps:
(§1)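 Male CD1 mice got a single intravenous dose of 3 mg/kg. Drug levels were measured in plasma and brain. The first sampling time was 5 min post-dose. Apparent terminal half-life and brain/plasma AUC(0-inf) were derived from the concentration-time profiles.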

The nature of series [4]: Apparent terminal half life in CD-1 mouse at 3 mg/kg, iv. To be noted: in vivo, read-out: betat1/2(app) (converted). On the set-up: dose 3 mg/kg, route intravenous. In kind it is ADME, organism-based. An outline of the steps: as §1
Series [5] in a line: Drug metabolism in baboon neuroinflammation model plasma assessed as compound remaining at 110 +/- 34 MBq, iv after 180 mins by HPLC analysis. In kind it is ADME, organism-based. As to conditions: papio anubis, read-out: Stability. An outline of the steps:
(§2)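 Radiotracer [¹⁸F]-d₂-3 (110 34 MBq) was given iv to rhesus macaque or baboon, with arterial blood sampled over 180 min. Parent fraction in plasma was determined by reverse-phase HPLC in a subset of samples. Where used, LPS (0.05 or 0.1 mg/kg) was given iv 4 h before the radiotracer.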

A short description of series [6]: Drug uptake in perietal cotrex of baboon neuroinflammation model at 110 +/- 34 MBq, iv after 20 mins by PET imaging analysis. It counts as ADME, organism-based, Parietal cortex. To be noted: papio anubis, in vivo. In a few lines:
(§3)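 Baboons (Papio anubis) received [¹⁸F]-d₂-3 (110 34 MBq) iv. PET images were acquired over 180 min on a Siemens Biograph mCT camera with arterial blood sampling. Regional time-activity curves (frontal, occipital, temporal and parietal cortex, cerebellum) were expressed as SUV, and whole-brain uptake as percent injected dose. Where used, LPS (0.05 or 0.1 mg/kg) was given iv 4 h before the radiotracer.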

Series [7] can be described thus: Drug uptake in cerebellum of baboon neuroinflammation model at 110 +/- 34 MBq, iv after 20 mins by PET imaging analysis. It counts as ADME, organism-based. To be noted: papio anubis, in vivo. An outline of the steps: as §3
A short description of series [8]: Drug uptake in frontal cortex of baboon neuroinflammation model at 110 +/- 34 MBq, iv after 20 mins by PET imaging analysis. In kind it is ADME, organism-based. As to conditions: papio anubis, in vivo. An outline of the steps: as §3
Series [9] can be described thus: Drug uptake in temporal cotrex of baboon neuroinflammation model at 110 +/- 34 MBq, iv after 20 mins by PET imaging analysis. As to conditions: papio anubis, in vivo. It counts as ADME, organism-based, Temporal cortex. In a few lines: as §3
Series [10] is described as follows: Drug metabolism in rhesus monkey plasma assessed as compound remaining at 110 +/- 34 MBq, iv after 180 mins by HPLC analysis. To be noted: read-out: Stability. In kind it is ADME, organism-based, Macaca mulatta. An outline of the steps: as §2
The nature of series [11]: Drug metabolism in baboon neuroinflammation model plasma assessed as compound remaining at 110 +/- 34 MBq, iv administered 180 mins post LPS-challenge by HPLC analysis. It counts as ADME, organism-based. As to conditions: papio anubis, read-out: Stability. In a few lines:
as §2

The test system of the next series is Brain. Briefly: Drug uptake in whole brain of baboon neuroinflammation model at 110 +/- 34 MBq, iv after 20 mins by PET imaging analysis. In kind it is ADME, organism-based. To be noted: papio anubis, in vivo. An outline of the steps:
as §3

The nature of series [12]: Drug uptake in occipital cotrex of baboon neuroinflammation model at 110 +/- 34 MBq, iv after 20 mins by PET imaging analysis. It counts as ADME, organism-based, Occipital cortex. As to conditions: papio anubis, in vivo. In a few lines: as §3
The target of series [13] is T1, Cannabinoid receptor 2. Kind of series: Binding affinity to human CB2 receptor.
In a further series the target is Cannabinoid receptor 1 (Homo sapiens, UniProt P21554). Briefly: Binding affinity to human CB1 receptor.
Sequence of Cannabinoid receptor 1 (P21554 whole entry): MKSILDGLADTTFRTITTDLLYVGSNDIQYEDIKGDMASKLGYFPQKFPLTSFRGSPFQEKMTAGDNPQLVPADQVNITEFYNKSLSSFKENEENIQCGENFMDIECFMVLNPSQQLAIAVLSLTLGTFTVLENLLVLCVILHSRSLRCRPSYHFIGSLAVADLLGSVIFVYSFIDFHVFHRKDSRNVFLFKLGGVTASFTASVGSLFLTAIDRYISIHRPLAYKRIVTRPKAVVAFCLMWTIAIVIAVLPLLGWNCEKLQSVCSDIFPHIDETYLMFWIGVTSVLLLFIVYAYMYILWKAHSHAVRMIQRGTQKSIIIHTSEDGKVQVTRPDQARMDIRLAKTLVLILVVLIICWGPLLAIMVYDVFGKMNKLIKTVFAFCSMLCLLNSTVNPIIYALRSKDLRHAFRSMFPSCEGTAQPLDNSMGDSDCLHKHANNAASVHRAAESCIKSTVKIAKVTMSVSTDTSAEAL

T1 sequence (P34972 whole entry): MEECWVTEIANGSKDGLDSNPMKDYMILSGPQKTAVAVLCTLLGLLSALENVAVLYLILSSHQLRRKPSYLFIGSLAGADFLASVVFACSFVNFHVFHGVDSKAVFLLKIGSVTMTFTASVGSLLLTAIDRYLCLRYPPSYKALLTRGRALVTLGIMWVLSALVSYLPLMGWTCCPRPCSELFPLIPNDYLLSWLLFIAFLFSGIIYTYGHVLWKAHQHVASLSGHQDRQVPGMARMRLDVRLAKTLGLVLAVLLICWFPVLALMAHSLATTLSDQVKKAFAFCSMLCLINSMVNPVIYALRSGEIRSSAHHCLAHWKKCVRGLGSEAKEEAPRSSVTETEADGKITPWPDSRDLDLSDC

`CC(C)(O)c1cc(-c2nc(NCCc3ccc(F)cc3)nc(OCF)n2)ccc1Cl`: at Cannabinoid receptor 2 [1], the IC50 is 1.4 nM. The compound further registered an EC50 on Cannabinoid receptor 2 [2] of 0.78 nM. Besides, in series [3], the highest level (Cmax) was 2300 ng/g. The half-life in series [4] was 57.6 min.
Turning to `[2H]C([2H])([18F])Oc1nc(NCCc2ccc(F)cc2)nc(-c2ccc(Cl)c(C(C)(C)O)c2)n1`, the remaining at 3 h in [5] amounted to 35%; in series [10] it was 35%; in [11], 15%. Moreover, the SUV in series [6], in [7], in [8], in [9] and in series [12] was 0.7 g/mL each time. This compound also returned a Drug uptake with Brain of 0.5 %ID.
In the case of `COc1nc(NCCc2ccc(F)cc2)nc(-c2ccc(Cl)c(C(C)(C)O)c2)n1`, the IC50 is 0.58 nM at Cannabinoid receptor 2 [13] and 300 nM on Cannabinoid receptor 1.

Source of the values: ChEMBL document CHEMBL3098084, “Synthesis and preliminary evaluation of a new fluorine-18 labelled triazine derivative for PET imaging of cannabinoid CB2 receptor” (Bioorg Med Chem Lett, 2014).
